Measured values from ChEMBL document CHEMBL4689842, “EUbOPEN Chemogenomics Library wave 1” (2021).

System: Fibroblast
Experiment: Multiplex assay against human fibroblast
Format: toxicity, cell-based
Outline: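 At seeding, live cells were stained with Hoechst33342, BioTracker Green Microtubule Cytoskeleton Dye, MitoTracker Red and Annexin V Alexa Fluor 680. After compound addition they were imaged on a CQ1 microscope at 37°C and 5% CO2, and CellPathfinder machine-learning gating sorted them into Hoechst high-intensity objects or normal cells, with normal cells further split into healthy, pyknosed or fragmented nuclei and pyknosed cells into mitotic or apoptotic. Tubulin, mitochondrial-mass and membrane-permeability phenotypes are given as per cents of cells with healthy nuclei.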

[1] = 12 h, 1 µM, compound concentration 1 uM, replicate 1
[2] = 12 h, 1 µM, compound concentration 1 uM, replicate 2
[3] = 12 h, 10 µM, compound concentration 10 uM, replicate 1
[4] = 12 h, 10 µM, compound concentration 10 uM, replicate 2
[5] = 24 h, 1 µM, compound concentration 1 uM, replicate 1
[6] = 24 h, 1 µM, compound concentration 1 uM, replicate 2
[7] = 24 h, 10 µM, compound concentration 10 uM, replicate 1
[8] = 24 h, 10 µM, compound concentration 10 uM, replicate 2
[9] = 48 h, 1 µM, compound concentration 1 uM, replicate 1
[10] = 48 h, 1 µM, compound concentration 1 uM, replicate 2
[11] = 48 h, 10 µM, compound concentration 10 uM, replicate 1
[12] = 48 h, 10 µM, compound concentration 10 uM, replicate 2

Compound: CCCCN(CC)c1nc(C)nc2c1c(C)cn2-c1c(C)cc(C)cc1C.Cl
- Population Apoptotic (%) [1]: 63%
- Population Fragmented Nuclei (%) [1]: 23%
- Population Healthy Nuclei (%) [1]: 44%
- Population Hoechst High Intensity Objects (%) [1]: 11%
- Population Membrane Permeable-Phenotype (%) [1]: 27%
- Population Mitochondria Different-Phenotype (%) [1]: 9%
- Population Mitotic Cells (%) [1]: 36%
- Population Normal (%) [1]: 88%
- Population Pyknosed Nuclei (%) [1]: 31%
- Population Tubulin-Different-Phenotype (%) [1]: 46%
- Total Cell Count [1]: 108
- Population Apoptotic (%) [2]: 55%
- Population Fragmented Nuclei (%) [2]: 13%
- Population Healthy Nuclei (%) [2]: 77%
- Population Hoechst High Intensity Objects (%) [2]: 3%
- Population Membrane Permeable-Phenotype (%) [2]: 5%
- Population Mitochondria Different-Phenotype (%) [2]: 8%
- Population Mitotic Cells (%) [2]: 44%
- Population Normal (%) [2]: 96%
- Population Pyknosed Nuclei (%) [2]: 9%
- Population Tubulin-Different-Phenotype (%) [2]: 14%
- Total Cell Count [2]: 95
- Population Apoptotic (%) [3]: 57%
- Population Fragmented Nuclei (%) [3]: 30%
- Population Healthy Nuclei (%) [3]: 37%
- Population Hoechst High Intensity Objects (%) [3]: 13%
- Population Membrane Permeable-Phenotype (%) [3]: 32%
- Population Mitochondria Different-Phenotype (%) [3]: 16%
- Population Mitotic Cells (%) [3]: 42%
- Population Normal (%) [3]: 86%
- Population Pyknosed Nuclei (%) [3]: 31%
- Population Tubulin-Different-Phenotype (%) [3]: 84%
- Total Cell Count [3]: 76
- Population Apoptotic (%) [4]: 20%
- Population Fragmented Nuclei (%) [4]: 9%
- Population Healthy Nuclei (%) [4]: 83%
- Population Hoechst High Intensity Objects (%) [4]: 6%
- Population Membrane Permeable-Phenotype (%) [4]: 4%
- Population Mitochondria Different-Phenotype (%) [4]: 55%
- Population Mitotic Cells (%) [4]: 80%
- Population Normal (%) [4]: 93%
- Population Pyknosed Nuclei (%) [4]: 6%
- Population Tubulin-Different-Phenotype (%) [4]: 19%
- Total Cell Count [4]: 78
- Population Apoptotic (%) [5]: 57%
- Population Fragmented Nuclei (%) [5]: 30%
- Population Healthy Nuclei (%) [5]: 49%
- Population Hoechst High Intensity Objects (%) [5]: 11%
- Population Membrane Permeable-Phenotype (%) [5]: 21%
- Population Mitochondria Different-Phenotype (%) [5]: 8%
- Population Mitotic Cells (%) [5]: 42%
- Population Normal (%) [5]: 88%
- Population Pyknosed Nuclei (%) [5]: 20%
- Population Tubulin-Different-Phenotype (%) [5]: 36%
- Total Cell Count [5]: 107
- Population Apoptotic (%) [6]: 29%
- Population Fragmented Nuclei (%) [6]: 13%
- Population Healthy Nuclei (%) [6]: 70%
- Population Hoechst High Intensity Objects (%) [6]: 5%
- Population Membrane Permeable-Phenotype (%) [6]: 3%
- Population Mitochondria Different-Phenotype (%) [6]: 6%
- Population Mitotic Cells (%) [6]: 70%
- Population Normal (%) [6]: 94%
- Population Pyknosed Nuclei (%) [6]: 15%
- Population Tubulin-Different-Phenotype (%) [6]: 7%
- Total Cell Count [6]: 116
- Population Apoptotic (%) [7]: 73%
- Population Fragmented Nuclei (%) [7]: 30%
- Population Healthy Nuclei (%) [7]: 47%
- Population Hoechst High Intensity Objects (%) [7]: 26%
- Population Membrane Permeable-Phenotype (%) [7]: 14%
- Population Mitochondria Different-Phenotype (%) [7]: 32%
- Population Mitotic Cells (%) [7]: 26%
- Population Normal (%) [7]: 73%
- Population Pyknosed Nuclei (%) [7]: 21%
- Population Tubulin-Different-Phenotype (%) [7]: 88%
- Total Cell Count [7]: 97
- Population Apoptotic (%) [8]: 25%
- Population Fragmented Nuclei (%) [8]: 8%
- Population Healthy Nuclei (%) [8]: 80%
- Population Hoechst High Intensity Objects (%) [8]: 4%
- Population Membrane Permeable-Phenotype (%) [8]: 3%
- Population Mitochondria Different-Phenotype (%) [8]: 54%
- Population Mitotic Cells (%) [8]: 75%
- Population Normal (%) [8]: 95%
- Population Pyknosed Nuclei (%) [8]: 11%
- Population Tubulin-Different-Phenotype (%) [8]: 21%
- Total Cell Count [8]: 74
- Population Apoptotic (%) [9]: 50%
- Population Fragmented Nuclei (%) [9]: 24%
- Population Healthy Nuclei (%) [9]: 61%
- Population Hoechst High Intensity Objects (%) [9]: 16%
- Population Membrane Permeable-Phenotype (%) [9]: 13%
- Population Mitochondria Different-Phenotype (%) [9]: 6%
- Population Mitotic Cells (%) [9]: 50%
- Population Normal (%) [9]: 83%
- Population Pyknosed Nuclei (%) [9]: 14%
- Population Tubulin-Different-Phenotype (%) [9]: 32%
- Total Cell Count [9]: 118
- Population Apoptotic (%) [10]: 100%
- Population Fragmented Nuclei (%) [10]: 26%
- Population Healthy Nuclei (%) [10]: 71%
- Population Hoechst High Intensity Objects (%) [10]: 6%
- Population Membrane Permeable-Phenotype (%) [10]: 6%
- Population Mitochondria Different-Phenotype (%) [10]: 4%
- Population Mitotic Cells (%) [10]: 0%
- Population Normal (%) [10]: 93%
- Population Pyknosed Nuclei (%) [10]: 2%
- Population Tubulin-Different-Phenotype (%) [10]: 46%
- Total Cell Count [10]: 93
- Population Apoptotic (%) [11]: 75%
- Population Fragmented Nuclei (%) [11]: 43%
- Population Healthy Nuclei (%) [11]: 51%
- Population Hoechst High Intensity Objects (%) [11]: 20%
- Population Membrane Permeable-Phenotype (%) [11]: 13%
- Population Mitochondria Different-Phenotype (%) [11]: 18%
- Population Mitotic Cells (%) [11]: 25%
- Population Normal (%) [11]: 79%
- Population Pyknosed Nuclei (%) [11]: 4%
- Population Tubulin-Different-Phenotype (%) [11]: 60%
- Total Cell Count [11]: 104
- Population Apoptotic (%) [12]: 66%
- Population Fragmented Nuclei (%) [12]: 46%
- Population Healthy Nuclei (%) [12]: 50%
- Population Hoechst High Intensity Objects (%) [12]: 12%
- Population Membrane Permeable-Phenotype (%) [12]: 20%
- Population Mitochondria Different-Phenotype (%) [12]: 10%
- Population Mitotic Cells (%) [12]: 33%
- Population Normal (%) [12]: 87%
- Population Pyknosed Nuclei (%) [12]: 3%
- Population Tubulin-Different-Phenotype (%) [12]: 89%
- Total Cell Count [12]: 189
